Measured values gathered from unrelated publications.
Protocols differ between the studies behind these lines.
Target: Dual specificity tyrosine-phosphorylation-regulated kinase 3 (DYRK3, Homo sapiens, UniProt O43781)
Observed: enzyme activity
Action: inhibitor
Residues used in one study (O43781 1-588): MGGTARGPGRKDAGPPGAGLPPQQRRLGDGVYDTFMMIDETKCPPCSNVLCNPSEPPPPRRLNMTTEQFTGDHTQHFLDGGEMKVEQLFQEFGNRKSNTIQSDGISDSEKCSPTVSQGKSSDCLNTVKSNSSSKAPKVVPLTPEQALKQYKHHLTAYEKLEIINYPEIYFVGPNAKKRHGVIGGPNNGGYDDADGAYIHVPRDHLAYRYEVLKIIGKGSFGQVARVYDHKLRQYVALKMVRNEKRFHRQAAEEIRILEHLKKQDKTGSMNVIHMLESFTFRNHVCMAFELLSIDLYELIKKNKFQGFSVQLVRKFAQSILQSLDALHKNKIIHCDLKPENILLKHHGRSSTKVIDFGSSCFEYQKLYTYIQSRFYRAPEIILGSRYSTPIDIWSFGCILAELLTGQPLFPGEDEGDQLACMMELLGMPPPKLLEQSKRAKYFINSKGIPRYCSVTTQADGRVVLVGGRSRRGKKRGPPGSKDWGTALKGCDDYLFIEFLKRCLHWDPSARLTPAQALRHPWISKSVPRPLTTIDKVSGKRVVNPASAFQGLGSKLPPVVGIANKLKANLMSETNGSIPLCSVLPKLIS

| Compound | technique | tested at | remaining activity [%] |
| --- | --- | --- | --- |
| CC(C)(C)c1nc2c(s1)c1nc(N)ncc1c1ccc(NS(=O)(=O)c3c(F)cccc3F)c(F)c12 | radiometric | 1 µM | 83 |
| CC(C)(O)[C@H]1CC[C@H](Nc2ccc3ncc(-c4cccc(C(F)(F)F)c4)n3n2)CC1 | – | 1 µM | 63.6 |
| O=C(O)c1ccc2c(c1)nc(Nc1ccccc1Cl)c1ncncc12 | radiometric | 1 µM | 66 |
| Cc1sc(C(=O)NC2COC2)cc1-n1cc(NC(=O)Nc2c(F)cccc2Cl)cn1 | – | 10 µM | 101 |
| O=C(O)c1ccc2c(c1)nc(Nc1ccccc1)c1ncncc12 | radiometric | 1 µM | 22 |
| CC(C)(C)c1nc(-c2cccc(NS(=O)(=O)c3c(F)cccc3F)c2F)c(-c2ccnc(N)n2)s1 | radiometric | 1 µM | 91 |
| COc1cc(Cl)c(C(=O)N[C@@H](CN[C@H]2CC[C@@H](N)CC2)Cc2ccc(C#N)cc2)cc1-c1ccc(CN[C@H](C)c2ccc(C)cc2)o1 | – | 1 µM | 99 |
| Nc1nc(NC2CCCCC2)sc1C(=O)c1ccccc1 | – | 10 µM | 57 |
| N#Cc1cccc(Nc2nc3cc(C(=O)O)ccc3c3cncnc23)c1 | radiometric | 1 µM | 15 |
| COc1cc(Nc2cnc(C#N)c(O[C@H](C)CN(C)C)n2)ncc1-c1cnn(C)c1 | radiometric | 10 µM | 79 |
| CC(C)(C)C(=O)c1sc(NC2CCCCC2)nc1N | – | 10 µM | 96 |
| O=C(O)c1ccc2c(c1)nc(Nc1ccc3ccccc3c1)c1ncncc12 | radiometric | 1 µM | 0 |
| Cn1c(=O)n(-c2ccc(C(C)(C)C#N)cc2)c2c3cc(-c4cnc5ccccc5c4)ccc3ncc21 | – | 10 µM | 56 |
| O=C(O)c1ccc2c(c1)nc(Nc1ccc(F)c(Cl)c1)c1ccncc12 | radiometric | 1 µM | 1 |
| O=C(Nc1cnn(-c2csc(C(=O)NC3COC3)c2)c1)Nc1c(F)cccc1Cl | – | 5 µM | 99.2 |
| FC(F)c1nc2ccccc2n1-c1nc(N2CCOCC2)nc(N2CCOCC2)n1 | – | 10 µM | 87 |
